Among the data in ChEMBL document CHEMBL1155454, “The pthaladyns: GTP competitive inhibitors of dynamin I and II GTPase derived from virtual screening” (J Med Chem, 2010) are inhibition, IC50 and Activity values, retold here.

Broadly, the inhibition is the drop in the measured response relative to a control, in per cent. The term IC50 denotes the concentration needed to halve the response being measured.

Structures are written as SMILES. Calls of active or inactive are those of the source. The calls are words filed in the database; no cut-off is given here. Where only a bound is given, the exact number is not on record here.

The species entered for experiment [1] is Ovis aries. As to the kind of experiment: Inhibition of sheep brain dynamin 1 at 300 uM after 30 mins by malachite green method. The method, boiled down: (§1)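 Enzyme was endogenous dynamin I purified from sheep brain. GTPase activity was read by malachite green phosphate detection, with dynamin and lipid levels set for adequate optical response. Inhibition was also scored at single concentrations of 300 or 400 μM.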

Experiment [2] is described as follows: Inhibition of sheep brain dynamin 1 after 30 mins by malachite green method. Set-up: species or system Ovis aries. The gist of the method: as §1
For experiment [3], the species on record is Ovis aries. As to the kind of experiment: Inhibition of sheep brain dynamin 1 at 400 uM after 30 mins by malachite green method. The gist of the method:
as §1

Experiment [4] has as its target T1, Dynamin-2 (Homo sapiens, UniProt P50570).
T1 sequence (P50570 whole entry): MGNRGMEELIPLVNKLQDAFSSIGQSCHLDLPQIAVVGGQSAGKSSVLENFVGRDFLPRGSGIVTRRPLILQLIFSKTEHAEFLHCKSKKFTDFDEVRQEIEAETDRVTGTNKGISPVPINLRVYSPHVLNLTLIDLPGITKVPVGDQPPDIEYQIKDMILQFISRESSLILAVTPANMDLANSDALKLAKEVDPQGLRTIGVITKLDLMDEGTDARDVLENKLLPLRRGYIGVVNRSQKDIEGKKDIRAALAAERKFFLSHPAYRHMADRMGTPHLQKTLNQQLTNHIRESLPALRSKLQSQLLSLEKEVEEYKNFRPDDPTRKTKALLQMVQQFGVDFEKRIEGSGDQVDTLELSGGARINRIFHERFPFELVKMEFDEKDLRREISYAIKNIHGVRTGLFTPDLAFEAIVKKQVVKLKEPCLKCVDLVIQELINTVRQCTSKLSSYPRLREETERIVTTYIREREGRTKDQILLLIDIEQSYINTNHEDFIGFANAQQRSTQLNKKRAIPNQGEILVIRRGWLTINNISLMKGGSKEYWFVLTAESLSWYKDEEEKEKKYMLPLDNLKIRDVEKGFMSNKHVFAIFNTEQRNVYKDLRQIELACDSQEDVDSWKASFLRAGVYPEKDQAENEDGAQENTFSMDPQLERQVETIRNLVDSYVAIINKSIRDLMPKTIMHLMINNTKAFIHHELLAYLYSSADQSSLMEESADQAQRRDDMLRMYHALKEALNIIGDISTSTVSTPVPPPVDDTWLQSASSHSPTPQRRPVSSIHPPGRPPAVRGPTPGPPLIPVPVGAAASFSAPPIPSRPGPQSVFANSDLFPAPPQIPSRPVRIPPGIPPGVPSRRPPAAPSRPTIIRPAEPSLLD
As to the kind of experiment: Inhibition of recombinant dynamin 2 expressed in Sf9 cells after 30 mins by malachite green method.

The target of experiment [5] is T1, Dynamin-2. The experiment is described as follows: Inhibition of dynamin 2-mediated receptor-induced endocytosis in human U2OS cells assessed as uptake of Tf-TxR dye after 30 mins by automated acquisition and analysis system. The class given is cell-based.
Another experiment deals with T2, Dynamin-1 (Rattus norvegicus, UniProt P21575).
T2 sequence (P21575 whole entry): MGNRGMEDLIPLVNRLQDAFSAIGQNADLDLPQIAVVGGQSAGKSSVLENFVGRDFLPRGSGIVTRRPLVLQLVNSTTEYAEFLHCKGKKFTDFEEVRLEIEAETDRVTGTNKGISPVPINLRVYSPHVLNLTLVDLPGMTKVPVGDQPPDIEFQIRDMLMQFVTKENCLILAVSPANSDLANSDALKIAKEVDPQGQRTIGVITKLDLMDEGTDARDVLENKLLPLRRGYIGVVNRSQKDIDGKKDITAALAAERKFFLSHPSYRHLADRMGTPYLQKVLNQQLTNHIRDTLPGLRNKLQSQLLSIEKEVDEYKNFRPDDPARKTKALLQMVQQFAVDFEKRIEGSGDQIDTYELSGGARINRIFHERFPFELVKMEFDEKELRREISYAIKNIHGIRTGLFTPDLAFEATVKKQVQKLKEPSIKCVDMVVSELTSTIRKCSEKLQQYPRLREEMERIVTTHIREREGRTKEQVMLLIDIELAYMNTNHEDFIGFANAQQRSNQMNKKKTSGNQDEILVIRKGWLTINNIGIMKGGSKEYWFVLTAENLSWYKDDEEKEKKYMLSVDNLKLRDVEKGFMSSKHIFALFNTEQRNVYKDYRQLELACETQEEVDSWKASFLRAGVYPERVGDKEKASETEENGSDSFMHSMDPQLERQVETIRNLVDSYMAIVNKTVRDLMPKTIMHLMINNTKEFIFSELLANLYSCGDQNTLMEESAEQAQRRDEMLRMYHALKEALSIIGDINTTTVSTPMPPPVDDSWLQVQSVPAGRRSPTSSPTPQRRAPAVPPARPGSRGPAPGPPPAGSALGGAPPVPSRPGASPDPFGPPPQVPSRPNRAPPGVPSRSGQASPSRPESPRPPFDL
As to the kind of experiment: Inhibition of dynamin 1-mediated synaptic vesicle endocytosis in Sprague-Dawley rat synaptosomes assessed as uptake of FM 4-64 dye after 30 mins by automated acquisition and analysis system. The class given is subcellular, Brain. The method, boiled down:
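Rat brain nerve terminals (isolated synaptosomes) used for synaptic vesicle endocytosis. Endocytosis was tracked as change in uptake of the styryl dye FM4-64, an endocytic marker.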

The species entered for experiment [6] is Ovis aries. As to the kind of experiment: Competitive inhibition of dynamin 1 from sheep brain at 14 to 19 uM by Lineweaver-Burke plot. The method, boiled down: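 Dynamin I GTPase purified from sheep brain, read by malachite green phosphate release. Michaelis-Menten kinetics with inhibitor at 14, 15, 16, 17, 18 and 19 μM and Mg2+·GTP substrate at 60-200 μM. Double-reciprocal (Lineweaver-Burke) plot of reaction velocity against substrate. Four independent experiments, each in triplicate; mean ± SEM.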

Take `CCOC(=O)c1ccc(N2C(=O)c3ccc(C(=O)Nc4cc(Cl)ccc4C(=O)O)cc3C2=O)cc1`: in the experiment listed under Ovis aries [1], the inhibition was determined as 50%. In experiment [2], `CC(C)(C)c1ccc(N2C(=O)c3ccc(C(=O)Nc4cc(Cl)ccc4C(=O)O)cc3C2=O)cc1` showed an IC50 of 112 µM. Consider `Nc1ccc(N2C(=O)c3ccc(C(=O)Nc4cc(Cl)ccc4C(=O)O)cc3C2=O)cc1`, for which, in the experiment listed under Ovis aries [3], the inhibition result was “inactive”.

As to `O=C(Nc1cc(Cl)ccc1C(=O)O)c1ccc2c(c1)C(=O)N(c1ccc(O)cc1)C2=O`, the IC50 was 114 µM on Dynamin-2 [4], “Not Active” on Dynamin-2 [5], “Not Active” at Dynamin-1 and 39.8 µM in experiment [2].

As for `O=C(Nc1cc(Cl)ccc1C(=O)O)c1ccc2c(c1)C(=O)N(c1cccc([N+](=O)[O-])c1)C2=O`, the IC50 is 12.9 µM at Dynamin-1 (read-out: IC50) and 17.4 µM in experiment [2]. Besides, the outcome in the experiment filed under Ovis aries [6] was Active. For `O=C(Nc1cc(Cl)ccc1C(=O)O)c1ccc2c(c1)C(=O)N(c1ccc([N+](=O)[O-])cc1)C2=O`, half-maximal inhibition in experiment [2] (IC50) was put at 16.6 µM. In experiment [2], `O=C(Nc1cc(Cl)ccc1C(=O)O)c1ccc2c(c1)C(=O)N(c1ccccc1C(=O)O)C2=O` returned an IC50 of 184 µM. For `Cc1cccc(C)c1N1C(=O)c2ccc(C(=O)Nc3cc(Cl)ccc3C(=O)O)cc2C1=O`, the inhibition entry in the experiment listed under Ovis aries [3] is “inactive”. As to `O=C(O)c1ccc(N2C(=O)c3ccc(C(=O)Nc4cc(Cl)ccc4C(=O)O)cc3C2=O)cc1`, inhibition in experiment [2] was half-maximal at 95 µM (IC50). Compound `COc1ccc(N2C(=O)c3ccc(C(=O)Nc4cc(Cl)ccc4C(=O)O)cc3C2=O)cc1` displayed an IC50 in experiment [2] of 78 µM. Compound `O=C(Nc1cc(Cl)ccc1C(=O)O)c1ccc2c(c1)C(=O)N(c1cccc(CO)c1)C2=O` had an IC50 in experiment [2] of 111 µM.

Take `O=C(Nc1cc(Cl)ccc1C(=O)O)c1ccc2c(c1)C(=O)N(CCc1ccccc1)C2=O`: the inhibition entry in the experiment filed under Ovis aries [3] was “inactive”. `O=C(Nc1cc(Cl)ccc1C(=O)O)c1ccc2c(c1)C(=O)N(c1ccc(CO)cc1)C2=O`: the values for the IC50 (on Dynamin-1 (read-out: IC50); in experiment [2]) were 690 µM and 4.58 µM, respectively. `Nc1cccc(N2C(=O)c3ccc(C(=O)Nc4cc(Cl)ccc4C(=O)O)cc3C2=O)c1` came in with an IC50 in experiment [2] of 94 µM. `Nc1ccccc1N1C(=O)c2ccc(C(=O)Nc3cc(Cl)ccc3C(=O)O)cc2C1=O`: in experiment [2], the midpoint of inhibition, the IC50, lay at 311 µM.

For the compound `O=C(O)Cc1ccc(N2C(=O)c3ccc(C(=O)Nc4cc(Cl)ccc4C(=O)O)cc3C2=O)cc1`, it took 95.5 µM to reach half-maximal inhibition in experiment [2] (IC50).

`O=C(Nc1cc(Cl)ccc1C(=O)O)c1ccc2c(c1)C(=O)N(c1cccc3ccccc13)C2=O`: the inhibition entry in the experiment listed under Ovis aries [3] was “inactive”. On the same count and under the same terms, under `O=C(Nc1cc(Cl)ccc1C(=O)O)c1ccc2c(c1)C(=O)N(c1ccccc1)C2=O` stands “inactive”.

Regarding `O=C(Nc1cc(Cl)ccc1C(=O)O)c1ccc2c(c1)C(=O)N(c1ccc(C(=O)O)c(O)c1)C2=O`, the IC50 in experiment [2] came to 267 µM. As to `COc1ccc(CN2C(=O)c3ccc(C(=O)Nc4cc(Cl)ccc4C(=O)O)cc3C2=O)cc1`, in the experiment filed under Ovis aries [3], the inhibition entry was “inactive”. For `O=C(Nc1cc(Cl)ccc1C(=O)O)c1ccc2c(c1)C(=O)N(c1ccccc1O)C2=O`, the half-maximal inhibitory concentration (IC50) at Dynamin-1 (read-out: IC50) amounted to 119 µM; in experiment [2], 61 µM. For the compound `O=C(Nc1cc(Cl)ccc1C(=O)O)c1ccc2c(c1)C(=O)N(Cc1ccccc1)C2=O`, in the experiment listed under Ovis aries [3], the inhibition result is “inactive”. For the compound `O=C(Nc1cc(Cl)ccc1C(=O)O)c1ccc2c(c1)C(=O)N(c1ccccc1CO)C2=O`, the inhibition result in the experiment listed under Ovis aries [3] was “inactive”. In experiment [2], `O=C(Nc1cc(Cl)ccc1C(=O)O)c1ccc2c(c1)C(=O)N(Cc1cccnc1)C2=O` returned an IC50 of 84 µM.

Take `O=C(Nc1cc(Cl)ccc1C(=O)O)c1ccc2c(c1)C(=O)N(C1CCCc3ccccc31)C2=O` (centres undefined): the inhibition result in the experiment listed under Ovis aries [3] is “inactive”. Turning to `O=C(Nc1cc(Cl)ccc1C(=O)O)c1ccc2c(c1)C(=O)N(c1cccc(O)c1)C2=O`, the inhibition entry in the experiment listed under Ovis aries [3] was “inactive”. On to `O=C(O)CCc1ccc(N2C(=O)c3ccc(C(=O)Nc4cc(Cl)ccc4C(=O)O)cc3C2=O)cc1`, for which half-maximal inhibition in experiment [2] (IC50) was put at 104 µM.

Turning to `CSc1ccc(N2C(=O)c3ccc(C(=O)Nc4cc(Cl)ccc4C(=O)O)cc3C2=O)cc1`, in the experiment filed under Ovis aries [3], the inhibition entry is “inactive”. In the case of `COc1cccc(N2C(=O)c3ccc(C(=O)Nc4cc(Cl)ccc4C(=O)O)cc3C2=O)c1`, the inhibition entry in the experiment filed under Ovis aries [3] was “inactive”.

Consider `O=C(Nc1cc(Cl)ccc1C(=O)O)c1ccc2c(c1)C(=O)N(CCCCc1ccccc1)C2=O`, for which, in the experiment listed under Ovis aries [3], the inhibition result is “inactive”. On to `O=C(Nc1cc(Cl)ccc1C(=O)O)c1ccc2c(c1)C(=O)N(c1ccccc1-c1ccccc1)C2=O`, for which, in the experiment listed under Ovis aries [3], the inhibition came to 40%. For the same compound, the IC50 in experiment [2] is over 400 µM.
